Active and inactive are the calls of the source. The rule behind the calls is not given here.
Key:
[1] = biological target: T1, Polyamine oxidase 1 (Zea mays, UniProt O64411); assay: Inhibition of maize PAO at pH 6.5 by spectrophotometry-based Dixon plot method
T1 sequence (O64411 whole entry): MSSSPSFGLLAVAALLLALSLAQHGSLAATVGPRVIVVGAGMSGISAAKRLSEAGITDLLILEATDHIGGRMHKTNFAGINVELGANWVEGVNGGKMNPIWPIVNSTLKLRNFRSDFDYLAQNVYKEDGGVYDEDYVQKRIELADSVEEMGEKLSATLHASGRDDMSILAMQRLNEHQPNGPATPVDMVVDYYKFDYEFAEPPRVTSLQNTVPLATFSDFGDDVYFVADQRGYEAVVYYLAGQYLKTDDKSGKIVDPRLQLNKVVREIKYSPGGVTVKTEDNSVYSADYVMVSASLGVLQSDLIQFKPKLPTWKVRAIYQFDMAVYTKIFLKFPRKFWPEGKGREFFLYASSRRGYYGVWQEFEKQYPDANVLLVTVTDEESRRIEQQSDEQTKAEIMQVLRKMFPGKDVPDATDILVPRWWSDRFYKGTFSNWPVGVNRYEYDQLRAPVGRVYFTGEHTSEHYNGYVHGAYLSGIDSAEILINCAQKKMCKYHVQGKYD
Summary of the method: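 H₂O₂ was detected by peroxidase-coupled 4-aminoantipyrine/3,5-dichloro-2-hydroxybenzenesulfonate adduct at 515 nm. Ki was obtained by the Dixon method. Mean of three experiments, each in duplicate.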

[2] = system: HeLa; assay: Antiproliferative activity against human HeLa cells at 1 uM after 96 hrs by MTT assay; type: functional, cell-based
Summary of the method: (§1)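 Cells seeded at 2.5 × 10³ cells/well in DMEM with 10% FBS and allowed to adhere. They were then exposed to the test compound (0.1-10 μM) for 24, 48, 72 and 96 h. MTT reduction was read at 550 nm, and viability was taken as OD treated / OD untreated control × 100. At least three independent experiments, compared by two-way ANOVA.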

[3] = system: U-373MG ATCC; assay: Cytotoxicity against human U373MG cells at 10 uM after 24 to 96 hrs by MTT assay; type: functional, cell-based; summary of the method: as §1
[4] = system: HeLa; assay: Cytostatic activity in human HeLa cells at 1 uM after 96 hrs by trypan blue assay; type: functional, cell-based
Summary of the method: (§2)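 Cells seeded in DMEM with 10% FBS at 2.5 × 10³ cells/well and allowed to adhere. They were then incubated with or without 1 μM compound for 0, 24, 48, 72 and 96 h. Trypan blue exclusion was used: unstained cells were counted twice in a Neubauer chamber, in duplicate, and reported as living cell number (×10⁷). At least three independent runs, with two-way ANOVA against control.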

[5] = system: HeLa; assay: Cytostatic activity in human HeLa cells at 1 uM after 48 hrs by trypan blue assay; type: functional, cell-based; summary of the method: as §2
[6] = system: U373 MG; assay: Cytostatic activity in human U373MG cells at 1 uM after 72 hrs by trypan blue assay; type: functional, cell-based; details: U-373MG ATCC; summary of the method: as §2
[7] = system: HeLa; assay: Antiproliferative activity against human HeLa cells at 1 uM after 72 hrs by MTT assay; type: functional, cell-based; summary of the method: as §1
[8] = system: U-373MG ATCC; assay: Antiproliferative activity against human U373MG cells at 1 uM after 96 hrs by MTT assay; type: functional, cell-based; summary of the method: as §1
[9] = system: HeLa; assay: Cytostatic activity in human HeLa cells at 1 uM after 72 hrs by trypan blue assay; type: functional, cell-based; summary of the method: as §2
[10] = system: HeLa; assay: Antiproliferative activity against human HeLa cells at 1 uM after 48 hrs by MTT assay; type: functional, cell-based; summary of the method: as §1
[11] = system: U373 MG; assay: Cytostatic activity in human U373MG cells at 1 uM after 48 hrs by trypan blue assay; type: functional, cell-based; details: U-373MG ATCC; summary of the method: as §2
[12] = system: U-373MG ATCC; assay: Antiproliferative activity against human U373MG cells at 1 uM after 72 hrs by MTT assay; type: functional, cell-based; summary of the method: as §1
[13] = system: U-373MG ATCC; assay: Antiproliferative activity against human U373MG cells at 1 uM after 48 hrs by MTT assay; type: functional, cell-based; summary of the method: as §1
[14] = system: U373 MG; assay: Cytostatic activity in human U373MG cells at 1 uM after 96 hrs by trypan blue assay; type: functional, cell-based; details: U-373MG ATCC; summary of the method: as §2
[15] = system: HeLa; assay: Cytotoxicity against human HeLa cells at 10 uM after 24 to 96 hrs by MTT assay; type: functional, cell-based; summary of the method: as §1

| Compound | Ki [1] [nM] | further results |
| --- | --- | --- |
| C=C(C)CCNC(N)=NCCCCCCCCNCCCCCCCCN=C(N)N | 0.5 |  |
| C=CCNC(=N)NCCCCN | 130 |  |
| NCCCCCCCCN [DIAMINOOCTANE] | 300 |  |
| CC(C)=CCNC(N)=NCCCCCCCCNCCCCCCCCN=C(N)N | 3 |  |
| CC(C)=CCN=C(N)NCCCCN=C(N)NCC=C(C)C | 1500 |  |
| NCCCCCN=C(N)NC/C=C/c1ccccc1 | 1530 |  |
| N=C(N)NCCCCCCCCNCCCCCCCCNC(=N)N [IMINOCTADIENE] | 7.5 |  |
| N=C(N)NCCCCN [AGMATINE] | 3000 |  |
| CC(C)=CCNC(=N)NCCCCCN | 10 |  |
| CC(C)=CCNC(=N)NCCCCN | 15 |  |
| CC(C)=CCNC(N)=Nc1ccc(CN)cc1 | 18000 |  |

Continued by falling Ki [1], values first:

| Ki [1] [nM] | Compound | further results |
| --- | --- | --- |
| 2580 | NCCCCCN=C(N)NCC1CC1 |  |
| 1720 | N=C(NCCCCCN)NCCC1CCCCC1 |  |
| 1210 | CC(C)=CCNC(=N)NCCCNCCCN |  |
| 1150 | COc1cccc(CNC(N)=NCCCCCN)c1 |  |
| 700 | CC(C)=CCNC(N)=NCCCCN=C(N)N |  |
| 630 | NCCCCN=C(N)Nc1ccc(F)cc1 |  |
| 250 | C#CCNC(=N)NCCCCN |  |
| 22 | CC(C)=CCNC(=N)NCCCCCCN |  |
| 1.7 | CC(C)=CCN=C(N)NCCCCCCCCNCCCCCCCCN=C(N)NCC=C(C)C |  |
| 1.1 | C/C=C/CNC(=N)NCCCCCCCCNCCCCCCCCNC(=N)N |  |
| 1 | NC(N)=NCCCCCCCCNCCCCCCCCN=C(N)NCc1ccccc1 |  |
| 0.7 | C#CCNC(N)=NCCCCCCCCNCCCCCCCCN=C(N)N |  |
| 0.08 | N=C(N)NCCCCCCCCNCCCCCCCCNC(=N)NCC1CC1 | Activity [2]: Active; Activity [3]: Active; Activity [4]: Active; Activity [5]: Active; Activity [6]: Active; Activity [7]: Active; Activity [8]: Active; Activity [9]: Active; Activity [10]: Active; Activity [11]: Active; Activity [12]: Active; Activity [13]: Active; Activity [14]: Active; Activity [15]: Active |

— ChEMBL document CHEMBL1158478, “Synthesis and biological evaluation of guanidino compounds endowed with subnanomolar affinity as competitive inhibitors of maize polyamine oxidase” (J Med Chem, 2009)
